Assay outcomes deposited in PubChem BioAssay by several laboratories.
The list is not random: actives were taken first. Their share in the collection is about 3.8%.
BB579 growth dn = yeast BB579 growth reduction in restrictive medium | inhibition, % at 10 µM | S. cerevisiae BB579 growth, OD615, 48 h | 140,000 tested, 0.51% active | AID 804;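 active = inhibition above a set limit, 3 SD over the mean compound inhibition, cut at about 44% in these data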
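System: DeaD yeast strain BB579; buffer or medium: CSMM-D dextrose restrictive medium; technique: OD at 615 nm; schedule: 4 h cell preincubation, 48 h compound exposure, 30 °C humidified; doses: single 10 µM dose; controls: amphotericin B 10 µg/mL, positive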
Yeast life ext = extends the lifespan of yeast. S. cerevisiae growth with nicotinamide, OD615; deaD strain in restrictive glucose medium. inhibition of the nicotinamide effect, % at 10 µM. 130,000 tested, 0.68% active;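 active = inhibition above a set limit, placed 3 SD over the median of all compounds, cut at about 26% in these data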;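 note: 0% = nicotinamide-treated wells and 100% = cells grown without nicotinamide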
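Test system: DeaD-strain S. cerevisiae / Buffer or medium: restrictive glucose medium / Also added: nicotinamide 1.5 mM / Doses: one concentration, 10 µM, DMSO 0.25% / Schedule: 48 h at 30 °C / Signal: OD615 measurement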
SDO1 yeast rescue = restores growth of sdo1-depleted yeast | S. cerevisiae sdo1-depleted JHY4D growth rescue, OD600 30 h; hits give high values; pdr5 snq2 efflux-pump mutant strain | z-score at 10 µM | 140,000 tested, 0.21% active | AID 817;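 active = z-score above 3 at both the 24 hr and the 30 hr optical density reads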;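 note: z-score against mean and SD of all compound wells on the same plate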
RAM inhibit = inhibitors of the yeast RAM network | S. cerevisiae dse1pr::URA3 reporter, 5-FOA growth OD615, 2 d; analog-sensitive cbk1-as2 kinase mutant strain | inhibition, % at 50 µM | 190,000 tested, 1.8% active;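 active = inhibition above a set limit, 3 SD over mean compound inhibition, cut at about 8.4% in these data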;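 note: 0% = DMSO-only wells with no growth and 100% = 10 µM 1-NA-PP1 full growth; inhibition rescues growth on 5-FOA so higher OD means more RAM inhibition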
Measles CPE = protection of cells from measles virus; Measles virus-infected cells, CPE protection, absorbance; 140,000 tested, 1.5% active; protection (pct of control), % at 4 µM; AID 841; in the data active = protection mostly above about 24%, no sharp cut-off; inactive = mostly below about 26%
RAM efflux-def = RAM network inhibitors in efflux-deficient yeast. S. cerevisiae efflux-deficient reporter strain, 5-FOA growth OD615, 2 days. 1,200 tested, under 10 active. shares compounds with RAM inhibit. AID 1305. max inhibition, %; call rule not given here;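 note: plate controls were vehicle for no effect and reference inhibitor for full effect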
The depositor's hits bear a star; . = no result given.

SMILES	BB579 growth dn	Yeast life ext	SDO1 yeast rescue	RAM inhibit	Measles CPE	RAM efflux-def
CCOC(=O)/C(C#N)=C(C)/C=C1\Sc2ccccc2N1CC	-48.9	0.5	0.19	21.6*	1.8	2.9
COC(=O)c1nnn(Cc2ccccc2)c1N	-6.6	-28.7	1.31	1.6	3.8	.
Cc1ccc(NC(=O)COC(=O)COc2ccc(Cl)cc2C)c([N+](=O)[O-])c1	-38.4	0.6	-0.06	11.6*	3.1	1.4
COC(=O)Cc1ccc(NC(=S)NCc2ccccc2OC)cc1	.	.	.	0.4	.	.
CCCC1S/C(=N/N=C/c2ccc(OC)cc2)N(Cc2ccc(OC)cc2)C1=O (stereo not given)	-33.2	-4.3	-0.08	13.2*	21.2	6.5
Cc1ccc(O)c(-c2cc(-c3cccc(Br)c3)n[nH]2)c1	.	.	.	11.6*	.	3.1
O=C1CC(c2ccc(Cl)cc2)n2nc(N3C(=O)CCC3=O)nc2N1 (stereo not given)	-53.9	-17.7	-0.06	0.9	5.3	.
Cn1c(SCCCC(=O)c2ccc(Br)cc2)nnc1-c1ccncc1	-15.0	-3.3	0.67	1.5	4.6	.
COc1ccc(-c2nc(-c3ccc(O)cc3O)cs2)cc1OC	.	.	.	12.1*	.	3.6
O=C(COC(=O)Cc1ccc(Cl)cc1)Nc1ccc(OC(F)F)cc1	-10.2	-5.7	0.46	0.0	11.5	.
O=C(NCCn1ccc2ccccc21)c1cccc([N+](=O)[O-])c1	.	.	.	0.8	.	.
O=C(NCc1ccccc1)c1cccc(NS(=O)(=O)c2cccc3cccnc23)c1	-19.3	-5.4	0.4	1.3	8.7	.
O=C(NCc1ccccc1)C1=C[C@H](c2ccc(C(F)(F)F)cc2)C[C@H](OCc2ccc(CO)cc2)O1	.	.	.	11.5*	.	3.8
O=C(CSc1nnc(-c2ccncc2)o1)Oc1ccccc1	-20.4	-9.9	0.12	0.7	5.2	.
CN1CCN(C(=O)C2=C[C@H](c3ccc(C(F)(F)F)cc3)C[C@H](OCc3ccc(CO)cc3)O2)CC1	.	.	.	-0.9	.	.
COc1cc(CNn2c(C)n[nH]c2=S)cc(Cl)c1OCc1ccccc1	-26.4	-1.6	-1.34	12.8*	6.0	1.7
COC(=O)[C@H](Cc1ccccc1)NC(=O)[C@@]1(C)C[C@@H]1[C@@H](NC(=O)OCc1ccccc1)c1ccccc1	-48.9	7.5	-0.18	12.7*	3.2	4.9
Cc1ccc(SCC(=O)Nc2ccc(F)cc2[N+](=O)[O-])cc1C	-45.6	1.5	-0.99	14.6*	16.1	0.7
CNC(=O)C1CC(=O)N(Cc2ccccc2)C(=Nc2ccc(OC)cc2)S1 (stereo not given)	-5.1	13.7	0.15	2.3	3.0	.
COc1ccc(CSCC(=O)Nc2ccc(S(=O)(=O)N3CCCCCC3)cc2)cc1	-55.6	6.5	-0.55	14.3*	10.2	1.5
Fc1cc(F)cc(NC(=S)Nc2ccccc2N2CCOCC2)c1	.	.	.	-0.5	.	.
Cc1cc(C)c(C)c(S(=O)(=O)N2CCC(C(=O)OCC(=O)N3c4ccccc4NC(=O)C3(C)C)CC2)c1C	-58.3	-0.4	-0.13	12.1*	6.4	1.9
NC(=O)CN(c1ccc(Cl)cc1)S(=O)(=O)c1ccccc1	-29.2	0.9	0.08	1.2	2.5	.
Cc1ccccc1OCC(O)Cn1c2ccccc2c2ccccc21 (stereo not given)	-28.8	-13.3	-1.29	12.6*	6.0	5.6
Cc1ccc(N(CCC(=O)Nc2nnc(C3CC3)s2)S(=O)(=O)c2ccccc2)cc1	-15.5	2.8	-0.81	1.3	8.3	.
SMILES	BB579 growth dn	Yeast life ext	SDO1 yeast rescue	RAM inhibit	Measles CPE	RAM efflux-def
O=C(Nc1ccc(C(=O)N2CCOCC2)cc1)Nc1ccc(Cl)cc1Cl	.	.	.	1.1	.	.
OC(Cc1cccnc1)(Cc1cccnc1)c1cc2ccccc2[nH]1	-13.4	-2.5	0.41	2.1	19.5	.
CCN(CC)c1nc2ccccc2nc1C(C#N)C(=O)NCCCOC (stereo not given)	-4.7	-10.6	-0.77	1.2	4.6	.
CC(=O)OCCNc1cc(SC(C)C)c2nonc2c1[N+](=O)[O-]	.	.	.	1.2	.	.
Cc1ccc(-c2ccc(C(=O)NCc3ccccc3)o2)c2ccccc12	-38.4	0.4	-0.62	12.5*	3.4	2.2
CCn1c(COc2cccc3ccccc23)nnc1SCC(N)=O	-15.9	-9.4	1.31	1.2	24.9	.
CC(=C/c1ccccc1)/C=C1/SC(N2CCOCC2)=NC1=O	-22.3	-28.8	0	1.3	6.3	.
COc1cc(/C(C)=N/NC(=S)NC(C)C)cc(OC)c1OC	-10.2	-3.1	0.53	0.4	12.4	.
C=CCn1c(SCC)nc2sc3c(c2c1=O)CCc1ccccc1-3	-22.4	0.4	0.01	17.8*	0.5	2.4
Cc1ccc(N(CCCCN2C(=O)c3ccccc3C2=O)C(=O)c2cccs2)cc1	-54.7	1.2	-1.73	11.8*	1.9	3.3
O=C(/C=C/c1ccc(Br)cc1)N1CCN(c2cccc(C(F)(F)F)c2)CC1	-36.1	7.2	-1.23	12.4*	20.6	3.1
O=C(/C=C/c1cccc(Br)c1)N1CCN(c2cccc(C(F)(F)F)c2)CC1	-33.2	4.4	-1	16.1*	3.4	2.6
O=C(CN1C(=O)COc2ccccc21)NCCCN1CCN(Cc2ccccc2)CC1	-48.5	5.7	0.64	1.4	7.4	.
COC(=O)/C=C1\SC(=NC(=O)c2cccc(Cl)c2)NC1=O	-19.8	-7.0	0.24	1.2	8.2	.
O=C(O)CC1S/C(=N/N=C/c2ccc(Br)cc2)N(c2ccccc2)C1=O (stereo not given)	.	.	.	12.9*	.	1.9
Cc1cccc(Nc2nnc(SCC3CCCCO3)s2)c1 (stereo not given)	-10.9	-5.0	-1.02	14.5*	12.8	2.4
Cc1ccc(/C(O)=C/C(=O)C(=O)NNC(=O)C(O)(c2ccccc2)c2ccccc2)cc1	-35.9	.	0.76	0.6	4.6	.
Cc1cc(NC(=O)CCSc2ccccc2)ccc1Br	-6.9	-7.6	-1.36	13.9*	31.5	1.9
C=CCOC(=O)C1=C[C@@H](c2csc3ccccc23)C[C@@H](OCc2ccc(CO)cc2)O1	.	.	.	13.6*	.	2.7
Brc1c(OCCOCCn2cncn2)ccc2ccccc12	2.9	-17.7	0.17	-1.1	6.2	.
COC(=O)c1ccc(C(NC(=O)OCc2ccccc2)/C(F)=C/[C@@H](C)C(=O)NCc2ccc(OC)c(OC)c2)cc1 (stereo not given in full)	-20.9	0.6	-0.73	0.1	4.8	.
Cc1ccc([N+](=O)[O-])cc1NC(=O)Cc1ccc(F)cc1	.	.	.	1.5	.	.
CCC(=O)Nc1ccccc1C(=O)OCc1ccc(C(=O)c2ccccc2)cc1	-49.9	-9.1	-0.08	12.2*	3.1	3.5
O=C(CCSCCc1ccccn1)Nc1ccccn1	-1.9	-5.2	0.41	0.0	15.6	.
Clc1ccc(CN2C3=NCCCN3c3ccccc32)cc1Cl	.	.	.	-0.4	.	.
